In ChEMBL document CHEMBL4138318, “Discovery of 5-Cyano-6-phenylpyrimidin Derivatives Containing an Acylurea Moiety as Orally Bioavailable Reversal Agents against P-Glycoprotein-Mediated Mutidrug Resistance” (J Med Chem, 2018):

Columns and labels:
[1] = Cytotoxicity against human SW620/AD300 cells assessed as survival at 2 uM after 72 hrs by MTT assay relative to control; type: cell-based; details: read-out: Survival
[2] = Cytotoxicity against human SW620 cells assessed as survival at 2 uM after 72 hrs by MTT assay relative to control; type: cell-based, SW-620; details: read-out: Survival
[3] = molecular target: ATP-dependent translocase ABCB1 (Homo sapiens, UniProt P08183); test: Inhibition of ABCB1 in human SW620/AD300 cells assessed as potentiation of paclitaxel-induced cytotoxicity by measuring fold reduction in paclitaxel IC50 at 2 uM after 72 hrs by MTT assay relative to paclitaxel alone; type: cell-based
ATP-dependent translocase ABCB1, sequence (P08183 whole entry): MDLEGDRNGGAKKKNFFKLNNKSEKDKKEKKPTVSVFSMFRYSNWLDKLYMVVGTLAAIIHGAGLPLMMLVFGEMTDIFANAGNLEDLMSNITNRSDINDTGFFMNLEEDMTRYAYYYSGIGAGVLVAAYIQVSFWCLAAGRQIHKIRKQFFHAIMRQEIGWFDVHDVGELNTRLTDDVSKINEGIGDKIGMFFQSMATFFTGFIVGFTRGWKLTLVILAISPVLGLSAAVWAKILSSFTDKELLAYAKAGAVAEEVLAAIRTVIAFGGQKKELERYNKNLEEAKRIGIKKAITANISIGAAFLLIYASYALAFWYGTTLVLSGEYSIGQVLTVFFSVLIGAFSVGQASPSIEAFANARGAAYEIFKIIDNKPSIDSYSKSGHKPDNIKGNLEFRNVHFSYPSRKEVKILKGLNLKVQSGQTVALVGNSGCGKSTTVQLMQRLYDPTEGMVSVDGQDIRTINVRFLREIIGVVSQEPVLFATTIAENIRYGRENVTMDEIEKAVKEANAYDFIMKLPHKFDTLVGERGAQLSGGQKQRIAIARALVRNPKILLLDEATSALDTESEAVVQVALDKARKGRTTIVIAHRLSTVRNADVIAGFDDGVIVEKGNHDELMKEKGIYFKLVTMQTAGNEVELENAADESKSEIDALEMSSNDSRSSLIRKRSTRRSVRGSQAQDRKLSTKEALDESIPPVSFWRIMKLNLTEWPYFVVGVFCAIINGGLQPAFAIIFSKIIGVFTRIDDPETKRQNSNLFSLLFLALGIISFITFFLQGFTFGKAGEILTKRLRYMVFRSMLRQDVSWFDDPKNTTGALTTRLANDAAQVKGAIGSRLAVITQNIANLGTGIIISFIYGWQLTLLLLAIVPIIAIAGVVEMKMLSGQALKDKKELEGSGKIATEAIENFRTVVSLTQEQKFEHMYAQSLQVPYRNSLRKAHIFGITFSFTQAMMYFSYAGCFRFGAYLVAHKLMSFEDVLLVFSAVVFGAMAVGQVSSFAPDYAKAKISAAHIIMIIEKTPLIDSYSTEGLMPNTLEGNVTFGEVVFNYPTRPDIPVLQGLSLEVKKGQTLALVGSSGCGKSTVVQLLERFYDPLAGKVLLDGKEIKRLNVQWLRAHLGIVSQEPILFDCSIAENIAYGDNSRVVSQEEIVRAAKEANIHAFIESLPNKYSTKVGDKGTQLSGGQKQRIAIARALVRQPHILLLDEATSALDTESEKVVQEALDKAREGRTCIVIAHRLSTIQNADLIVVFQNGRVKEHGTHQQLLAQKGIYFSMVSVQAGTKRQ
Outline: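 SW620/AD300 cells (~5×10^3/well) treated with graded paclitaxel with or without modulator (2 µM, or 0.5-2 µM in dose series; 0.1% DMSO solvent control) for 72 h; MTT (5 mg/mL stock) added 4 h, absorbance 490 nm. IC50 as mean ± SD of three independent runs; reversal fold = paclitaxel IC50 without/with modulator.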

Cc1ccccc1Nc1nc(SCc2cn(CC(=O)NC(=O)Nc3ccccn3)nn2)nc(-c2ccc(C(C)C)cc2)c1C#N
viability at 72 h, 2 µM [1]: > 90% | viability at 72 h, 2 µM [2]: > 90% | fold change (FC) [3]: 4.69

COc1ccc(Nc2nc(SCc3cn(CC(=O)NC(=O)Nc4ccccn4)nn3)nc(-c3ccc(C(C)C)cc3)c2C#N)cc1
viability at 72 h, 2 µM [1]: > 90% | viability at 72 h, 2 µM [2]: > 90% | fold change (FC) [3]: 6.3

COc1ccccc1Nc1nc(SCc2cn(CC(=O)NC(=O)Nc3ccccn3)nn2)nc(-c2ccc(C)cc2)c1C#N
viability at 72 h, 2 µM [1]: > 90% | viability at 72 h, 2 µM [2]: > 90% | fold change (FC) [3]: 10.71

CC(C)c1ccc(-c2nc(SCC(=O)NC(=O)Nc3ccccn3)nc(Nc3cccc(C(F)(F)F)c3)c2C#N)cc1
viability at 72 h, 2 µM [1]: > 90% | viability at 72 h, 2 µM [2]: > 90% | fold change (FC) [3]: 37.04

N#Cc1c(Nc2ccc(Cl)cc2)nc(SCC(=O)NC(=O)Nc2ccccn2)nc1-c1ccc(Cl)cc1
viability at 72 h, 2 µM [1]: > 90% | viability at 72 h, 2 µM [2]: > 90% | fold change (FC) [3]: 2.32

COc1cc(-c2nc(SCC(=O)Nc3ccccn3)nc(Nc3cccc(Cl)c3)c2C#N)cc(OC)c1OC
viability at 72 h, 2 µM [1]: > 90% | viability at 72 h, 2 µM [2]: > 90% | fold change (FC) [3]: 5.51

COc1cc(-c2nc(SCC(=O)NC(=O)Nc3ccccc3)nc(Nc3cccc([N+](=O)[O-])c3)c2C#N)cc(OC)c1OC
viability at 72 h, 2 µM [1]: > 90% | viability at 72 h, 2 µM [2]: > 90% | fold change (FC) [3]: 21.04

COc1cc(-c2nc(SCc3ccccc3)nc(Nc3ccc(Cl)cc3)c2C#N)cc(OC)c1OC
viability at 72 h, 2 µM [1]: > 90% | viability at 72 h, 2 µM [2]: > 90% | fold change (FC) [3]: 1.24

COc1cc(-c2nc(SCc3cn(CC(=O)NC(=O)Nc4ccccn4)nn3)nc(Nc3ccc(C(C)C)cc3)c2C#N)cc(OC)c1OC
viability at 72 h, 2 µM [1]: > 90% | viability at 72 h, 2 µM [2]: > 90% | fold change (FC) [3]: 13.16

CC(C)c1ccc(-c2nc(SCc3cn(CC(=O)NC(=O)Nc4ccccn4)nn3)nc(Nc3ccccc3)c2C#N)cc1
viability at 72 h, 2 µM [1]: > 90% | viability at 72 h, 2 µM [2]: > 90% | fold change (FC) [3]: 1.65

COc1ccc(Nc2nc(SCC(=O)NC(=O)Nc3ccccn3)nc(-c3ccc(C(C)C)cc3)c2C#N)cc1
viability at 72 h, 2 µM [1]: > 90% | viability at 72 h, 2 µM [2]: > 90% | fold change (FC) [3]: 2.17

Cc1ccc(Nc2nc(SCC(=O)NC(=O)Nc3ccccn3)nc(-c3ccccc3)c2C#N)cc1
viability at 72 h, 2 µM [1]: > 90% | viability at 72 h, 2 µM [2]: > 90% | fold change (FC) [3]: 1.67

N#Cc1c(Nc2cccc(C(F)(F)F)c2)nc(SCC(=O)NC(=O)Nc2ccccn2)nc1-c1ccc(F)c(F)c1
viability at 72 h, 2 µM [1]: > 90% | viability at 72 h, 2 µM [2]: > 90% | fold change (FC) [3]: 3.11

N#Cc1c(Nc2cccc(C(F)(F)F)c2)nc(SCC(=O)NC(=O)Nc2ccccn2)nc1-c1ccc(Cl)cc1
viability at 72 h, 2 µM [1]: > 90% | viability at 72 h, 2 µM [2]: > 90% | fold change (FC) [3]: 2.86

COc1ccc(Nc2nc(SCc3cn(CC(=O)NC(=O)Nc4ccccn4)nn3)nc(-c3ccc(C)cc3)c2C#N)cc1
viability at 72 h, 2 µM [1]: > 90% | viability at 72 h, 2 µM [2]: > 90% | fold change (FC) [3]: 1.18

CC(C)c1ccc(Nc2nc(SCc3cn(CC(=O)NC(=O)Nc4ccccn4)nn3)nc(-c3ccc(C(C)C)cc3)c2C#N)cc1
viability at 72 h, 2 µM [1]: > 90% | viability at 72 h, 2 µM [2]: > 90% | fold change (FC) [3]: 9.49

CC(C)c1ccc(-c2nc(SCc3cn(CC(=O)NC(=O)Nc4ccccn4)nn3)nc(Nc3ccccc3F)c2C#N)cc1
viability at 72 h, 2 µM [1]: > 90% | viability at 72 h, 2 µM [2]: > 90% | fold change (FC) [3]: 2.74

N#Cc1c(Nc2cccc(Cl)c2)nc(SCC(=O)NC(=O)Nc2ccccn2)nc1-c1ccc(F)c(F)c1
viability at 72 h, 2 µM [1]: > 90% | viability at 72 h, 2 µM [2]: > 90% | fold change (FC) [3]: 4.37

Cc1ccc(-c2nc(SCc3cn(CC(=O)NC(=O)Nc4ccccn4)nn3)nc(Nc3cccc(Cl)c3)c2C#N)cc1
viability at 72 h, 2 µM [1]: > 90% | viability at 72 h, 2 µM [2]: > 90% | fold change (FC) [3]: 13.42

Cc1ccc(Nc2nc(SCc3cn(CC(=O)NC(=O)Nc4ccccn4)nn3)nc(-c3ccc(Br)cc3)c2C#N)cc1
viability at 72 h, 2 µM [1]: > 90% | viability at 72 h, 2 µM [2]: > 90% | fold change (FC) [3]: 1.41
